Results published in paper PMC3983351 (Journal of Medicinal Chemistry, 2014).

Experiment: silicate ester hydrolysis rate study by 1H NMR
Type: physicochemical
Conditions: for ∼krel of hydrolysis at C2′: C2′ silicate; for ∼krel of hydrolysis at C2′ / ∼krel of hydrolysis at C7: kobs relative to that of 1d; for difference in krel, triethyl vs trioctyl silicate: 1a vs 1b (PTX) or 4a vs 4b; for ∼krel of hydrolysis at C7: C7 silicate
Summary of the method: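 About 10 mg silicate ester in 900 μL acetone-d6, then 100 μL of 9:1 v/v D2O/TFA added and mixed. Held at 22 °C ± 1.0 °C. 1H NMR at 500 MHz (16 or 32 transients) at 8–30 time points over more than 3 half-lives. The 2′/7-methine signals of silicate and free taxane were integrated against H5. kobs came from the ln[species] vs time slope (three replicates). krel is kobs divided by that of the reference silicate.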

Row | ∼krel of hydrolysis at C2′ | difference in krel, triethyl vs trioctyl silicate | ∼krel of hydrolysis at C7 | Compound
1 | 0.88 | – | – | 2′-(Trimenthyloxysilyloxy)docetaxel [4d]
2 | 2600 | – | – | 2′-O-(Tri-n-octyloxysilyl)docetaxel [4b]
3 | 6500 | ~3 | – | 2′-O-(Triethoxysilyl)docetaxel [4a]
4 | 260 | – | – | 2′-O-(Triisopropoxysilyl)docetaxel [4c]
5 | 18000 | ~3 | – | CCO[Si](OCC)(OCC)O[C@@H](C(=O)O[C@H]1C[C@@]2(O)[C@@H](OC(=O)c3ccccc3)[C@@H]3[C@]4(OC(C)=O)CO[C@@H]4C[C@H](O)[C@@]3(C)C(=O)[C@H](OC(C)=O)C(=C1C)C2(C)C)[C@@H](NC(=O)c1ccccc1)c1ccccc1 [1a, 2′-O-[(Triethoxy)silyl]paclitaxel]
6 | 570 | – | – | CC(=O)O[C@H]1C(=O)[C@@]2(C)[C@H]([C@H](OC(=O)c3ccccc3)[C@]3(O)C[C@H](OC(=O)[C@H](O[Si](OC(C)C)(OC(C)C)OC(C)C)[C@@H](NC(=O)c4ccccc4)c4ccccc4)C(C)=C1C3(C)C)[C@]1(OC(C)=O)CO[C@@H]1C[C@@H]2O [1c, 2′-O-[(Triisopropoxy)silyl]paclitaxel]
7 | 1.0 | – | – | CC(=O)O[C@H]1C(=O)[C@@]2(C)[C@H]([C@H](OC(=O)c3ccccc3)[C@]3(O)C[C@H](OC(=O)[C@H](O[Si](OC4CC(C)CCC4C(C)C)(OC4CC(C)CCC4C(C)C)OC4CC(C)CCC4C(C)C)[C@@H](NC(=O)c4ccccc4)c4ccccc4)C(C)=C1C3(C)C)[C@]1(OC(C)=O)CO[C@@H]1C[C@@H]2O (some centres unmarked) [1d, 2′-[(Trimenthyloxy)silyl]paclitaxel]
8 | 15000 | – | 2100 | CCO[Si](OCC)(OCC)O[C@H]1C[C@H]2OC[C@@]2(OC(C)=O)[C@H]2[C@H](OC(=O)c3ccccc3)[C@]3(O)C[C@H](OC(=O)[C@H](O[Si](OCC)(OCC)OCC)[C@@H](NC(=O)c4ccccc4)c4ccccc4)C(C)=C([C@@H](OC(C)=O)C(=O)[C@]12C)C3(C)C [2a, 2′,7-Di-O-(triethoxysilyl)paclitaxel]
9 | 3800 | – | 340 | CCCCCCCCO[Si](OCCCCCCCC)(OCCCCCCCC)O[C@H]1C[C@H]2OC[C@@]2(OC(C)=O)[C@H]2[C@H](OC(=O)c3ccccc3)[C@]3(O)C[C@H](OC(=O)[C@H](O[Si](OCCCCCCCC)(OCCCCCCCC)OCCCCCCCC)[C@@H](NC(=O)c4ccccc4)c4ccccc4)C(C)=C([C@@H](OC(C)=O)C(=O)[C@]12C)C3(C)C [2b, 2′,7-Di-O-(Tri-n-octyloxysilyl)paclitaxel]
10 | 520 | – | 46 | CC(=O)O[C@H]1C(=O)[C@]2(C)[C@@H](O[Si](OC(C)C)(OC(C)C)OC(C)C)C[C@H]3OC[C@@]3(OC(C)=O)[C@H]2[C@H](OC(=O)c2ccccc2)[C@]2(O)C[C@H](OC(=O)[C@H](O[Si](OC(C)C)(OC(C)C)OC(C)C)[C@@H](NC(=O)c3ccccc3)c3ccccc3)C(C)=C1C2(C)C [2c, 2′,7-Di-O-(triisopropoxysilyl)paclitaxel]
11 | – | – | 2200 | CCO[Si](OCC)(OCC)O[C@H]1C[C@H]2OC[C@@]2(OC(C)=O)[C@H]2[C@H](OC(=O)c3ccccc3)[C@]3(O)C[C@H](OC(=O)[C@H](O)[C@@H](NC(=O)c4ccccc4)c4ccccc4)C(C)=C([C@@H](OC(C)=O)C(=O)[C@]12C)C3(C)C [3a, 7-O-(Triethoxysilyl)paclitaxel]
12 | – | – | 450 | CCCCCCCCO[Si](OCCCCCCCC)(OCCCCCCCC)O[C@H]1C[C@H]2OC[C@@]2(OC(C)=O)[C@H]2[C@H](OC(=O)c3ccccc3)[C@]3(O)C[C@H](OC(=O)[C@H](O)[C@@H](NC(=O)c4ccccc4)c4ccccc4)C(C)=C([C@@H](OC(C)=O)C(=O)[C@]12C)C3(C)C [3b, 7-O-(Tri-n-octyloxysilyl)paclitaxel]

Row | Compound | ∼krel of hydrolysis at C2′ | difference in krel, triethyl vs trioctyl silicate | ∼krel of hydrolysis at C7
13 | 2′-(Di-tert-butoxyethoxysilyl)docetaxel [4e] | 5.0 | – | –
14 | CCO[Si](O[C@@H](C(=O)O[C@H]1C[C@@]2(O)[C@@H](OC(=O)c3ccccc3)[C@@H]3[C@]4(OC(C)=O)CO[C@@H]4C[C@H](O)[C@@]3(C)C(=O)[C@H](OC(C)=O)C(=C1C)C2(C)C)[C@@H](NC(=O)c1ccccc1)c1ccccc1)(OC(C)(C)C)OC(C)(C)C [1f, 2′-O-[(Di-tert-butoxy)(ethoxy)silyl]paclitaxel] | 5.6 | – | –
15 | CC(=O)O[C@H]1C(=O)[C@@]2(C)[C@H]([C@H](OC(=O)c3ccccc3)[C@]3(O)C[C@H](OC(=O)[C@H](O[Si](OC(C)=O)(OC(C)(C)C)OC(C)(C)C)[C@@H](NC(=O)c4ccccc4)c4ccccc4)C(C)=C1C3(C)C)[C@]1(OC(C)=O)CO[C@@H]1C[C@@H]2O [1g, 2′-O-(Di-tert-butoxyacetoxysilyl)paclitaxel] | 1900 | – | –
